Data taken from ChEMBL document CHEMBL4680070, “A second generation of 1,2,4-oxadiazole derivatives with enhanced solubility for inhibition of 3-hydroxykynurenine transaminase (HKT) from Aedes aegypti” (RSC Med Chem, 2021).
pIC50: −log10 of the molar value. The source made the active and inactive calls. The calls are words filed in the database; no cut-off is given here.

Key:
[1] = Inhibition of recombinant Aedes aegypti RecLab N-terminal Trx-fused/His6-tagged 3-hydroxykynurenine transaminase H360M mutant expressed in Escherichia coli Rosetta 2 (DE3) assessed as reduction in conversion of 3-hydroxy kynurenine to xanthurenic-acid using 3-D,L hydroxy kynurenine as substrate preincubated with PLP cofactor and enzyme and 30 mins later incubated with 3-D,L-HK and measured after 5 mins by microplate reader assay
Outline: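 Recombinant AeHKT (2 μg) in 200 mM HEPES/100 mM NaCl with 2 mM 3-D,L-HK, 2 mM sodium pyruvate and 40 μM PLP. Reaction ran 5 min at 50 °C and was stopped with 10 mM FeCl3 in 0.1 M HCl. The XA–Fe3+ complex was read at 570 nm, and XA was quantified against a calibration curve. Run in duplicate.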

[2] = target: 3-hydroxykynurenine transaminase (Aedes aegypti) (UniProt Q0IG34); test: Competitive inhibition of Aedes aegypti 3-hydroxykynurenine transaminase at 300 uM using varying level of 3-D,L hydroxy kynurenine as substrate by Lineweaver-Burk plot analysis
3-hydroxykynurenine transaminase (Aedes aegypti), sequence (Q0IG34 whole entry): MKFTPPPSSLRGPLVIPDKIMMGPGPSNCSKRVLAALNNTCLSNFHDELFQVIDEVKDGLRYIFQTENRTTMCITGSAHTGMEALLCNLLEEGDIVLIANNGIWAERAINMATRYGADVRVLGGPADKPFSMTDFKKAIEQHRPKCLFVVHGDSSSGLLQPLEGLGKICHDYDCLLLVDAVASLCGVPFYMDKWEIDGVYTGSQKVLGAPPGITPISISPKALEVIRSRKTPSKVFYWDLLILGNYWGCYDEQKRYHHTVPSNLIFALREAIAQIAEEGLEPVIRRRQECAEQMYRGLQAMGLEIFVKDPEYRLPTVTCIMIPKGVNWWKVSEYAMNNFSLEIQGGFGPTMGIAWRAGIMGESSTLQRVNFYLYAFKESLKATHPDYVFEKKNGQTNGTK

| Compound | pIC50 [1] | inhibition [2] |
| --- | --- | --- |
| O=C(O)CCc1nc(-c2ccc(F)cc2)no1 | 3.91 |  |
| O=C(O)CCc1nc(-c2ccccc2)no1 | 3.86 | Active |
| Cc1ccccc1-c1noc(CCC(=O)O)n1 | 3.47 |  |
| O=C(O)CCc1nc(-c2ccccc2F)no1 | 3.94 |  |
| O=C(O)CCCc1nc(-c2ccc3c(c2)OCO3)no1 | 4.06 |  |
| COc1cccc(-c2noc(CCC(=O)O)n2)c1 | 3.80 |  |
| O=C(O)CCc1nc(-c2ccco2)no1 | 4.08 |  |
| O=C(O)CCc1nc(-c2ccc(Cl)c(Cl)c2)no1 | 4.07 |  |
| O=C(O)CCc1nc(-c2cccc([N+](=O)[O-])c2)no1 | 4.07 |  |
| O=C(O)CCCc1nc(-c2ccc(Br)cc2)no1 | 3.96 |  |
| COc1ccc(-c2noc(CCCC(=O)O)n2)cc1 | 4.00 |  |
| O=C(O)CCc1nc(-c2ccccc2Cl)no1 | 4.11 |  |
| O=C(O)CCc1nc(-c2ccc(Cl)cc2)no1 | 4.07 |  |
| Cc1cccc(-c2noc(CCC(=O)O)n2)c1 | 3.96 |  |
| Cc1ccc(-c2noc(CCCC(=O)O)n2)cc1 | 4.06 |  |
| O=C(O)CCc1nc(-c2ccc3c(c2)OCO3)no1 | 4.08 |  |
| O=C(O)CCCc1nc(-c2ccc(Cl)cc2)no1 | 3.53 |  |
| O=C(O)CCc1nc(-c2ccc(Br)cc2)no1 | 3.92 |  |

Continued by rising pIC50 [1], values first:

| pIC50 [1] | inhibition [2] | Compound |
| --- | --- | --- |
| 4.12 |  | O=C(O)CCc1nc(-c2ccc([N+](=O)[O-])cc2)no1 |
| 4.14 |  | Cc1ccc(-c2noc(CCC(=O)O)n2)cc1 |
| 4.14 |  | O=C(O)CCCc1nc(-c2ccccc2)no1 |
| 4.15 |  | O=C(O)CCCc1nc(-c2ccc(C(F)(F)F)cc2)no1 |
| 4.17 |  | O=C(O)CCc1nc(-c2cccs2)no1 |
| 4.19 |  | O=C(O)CCCc1nc(-c2ccc(Cl)c(Cl)c2)no1 |
| 4.20 |  | O=C(O)CCCc1nc(-c2cccc3ccccc23)no1 |
| 4.21 |  | O=C(O)CCc1nc(-c2cccc(Br)c2)no1 |
| 4.27 |  | Cc1cccc(-c2noc(CCCC(=O)O)n2)c1 |
| 4.38 |  | O=C(O)CCc1nc(-c2ccc(C(F)(F)F)cc2)no1 |
| 4.38 |  | O=C(O)CCCc1nc(-c2ccc(I)cc2)no1 |
| 4.46 |  | COc1ccc(-c2noc(CCC(=O)O)n2)cc1 |
